Test results published in ChEMBL document CHEMBL3877298, “Discovery of benzimidazole derivatives as modulators of mitochondrial function: A potential treatment for Alzheimer's disease” (Eur J Med Chem, 2017).

Columns and labels:
[1] = target: Translocator protein (Homo sapiens, UniProt P30536); experiment: Binding affinity to recombinant human TSPO by SPR assay
In short: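 Biacore T200 at 25 °C with recombinant human TSPO (18 kDa) amine-coupled to a CM5 chip in 10 mM sodium acetate pH 4.5, giving 4000–6000 RU. Compounds from 10 mM DMSO stocks were diluted in PBS-P; running buffer held 1.0% DMSO. Five concentrations, 0.01–5 µM, were injected at 50 µL/min (120 s contact, 300 s dissociation), with blanks and regeneration. KD reported.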

[2] = Volume of distribution at steady state in Sprague-Dawley rat at 10 mg/kg, iv by LC-MS/MS analysis; assay type: ADME, organism-based; settings: in vivo, read-out: Vdss
In short: (§1)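 Male SD rats, 8 weeks old, given 10 mg/kg intravenously (n = 4). Plasma mixed with carbamazepine internal standard in acetonitrile, vortexed, centrifuged at 10,000×g, and the supernatant analysed by LC-MS/MS. Parameters reported as mean ± SD.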

[3] = target: Voltage-gated inwardly rectifying potassium channel KCNH2 (Homo sapiens, UniProt Q12809); experiment: Inhibition of human ERG expressed in CHOK1 cells by automated patch clamp method; assay type: cell-based, CHO-K1
[4] = target: T1, CYP1A2 (Homo sapiens, UniProt P05177); experiment: Inhibition of recombinant human CYP1A2 expressed in baculosomes coexpressing rabbit NADPH-P450 reudctase assessed as residual activity at 10 uM preincubated for 5 mins followed by substrate and NADP+ addition measured after 20 mins by fluorescence assay relative to control; assay type: ADME; settings: read-out: Activity
T1 sequence (P05177 whole entry): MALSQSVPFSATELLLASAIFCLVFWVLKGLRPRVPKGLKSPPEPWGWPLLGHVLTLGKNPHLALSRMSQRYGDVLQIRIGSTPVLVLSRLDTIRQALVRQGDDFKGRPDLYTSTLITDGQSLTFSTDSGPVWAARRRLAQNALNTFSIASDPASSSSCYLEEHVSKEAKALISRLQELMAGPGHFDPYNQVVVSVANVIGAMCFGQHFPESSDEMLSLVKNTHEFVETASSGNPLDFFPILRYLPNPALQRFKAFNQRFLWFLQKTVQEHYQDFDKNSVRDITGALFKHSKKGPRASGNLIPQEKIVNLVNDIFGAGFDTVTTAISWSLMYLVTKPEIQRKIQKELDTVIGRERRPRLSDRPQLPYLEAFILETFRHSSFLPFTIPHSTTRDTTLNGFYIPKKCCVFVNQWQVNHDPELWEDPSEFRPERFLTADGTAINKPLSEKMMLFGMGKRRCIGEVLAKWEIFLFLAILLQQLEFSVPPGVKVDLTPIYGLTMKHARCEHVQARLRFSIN
In short: (§2)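 Vivid CYP450 kit: recombinant human CYP isozyme in Baculosomes with rabbit NADPH-P450 reductase, plus regeneration system (3.3 mM glucose-6-phosphate, 0.3 U/mL G6PDH in 100 mM potassium phosphate, pH 8.0). Mixture preincubated with sample for 5 min at 37 °C. Vivid substrate and 0.1 mM NADP+ were then added, and remaining activity read by fluorescence after 20 min.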

[5] = target: Translocator protein (Mus musculus) (UniProt P50637); experiment: Inhibition of TSPO in mouse HT22 cells assessed as inhibition of amyloid beta (1 to 42)-induced ROS generation at 5 uM after 6 hrs by DCFDA staining based fluorescence assay relative to control; assay type: cell-based; settings: HT-22
[6] = Auc (0 to infinity) in Sprague-Dawley rat at 10 mg/kg, iv by LC-MS/MS analysis; assay type: ADME, organism-based; set-up: dose 10 mg/kg, time infinity, route intravenous; settings: in vivo; in short: as §1
[7] = target: CYP2C9 (Homo sapiens, UniProt P11712); experiment: Inhibition of recombinant human CYP2C9 expressed in baculosomes coexpressing rabbit NADPH-P450 reudctase assessed as residual activity at 10 uM preincubated for 5 mins followed by substrate and NADP+ addition measured after 20 mins by fluorescence assay relative to control; assay type: ADME; settings: read-out: Activity; in short: as §2
[8] = target: CYP3A4 (Homo sapiens, UniProt P08684); experiment: Inhibition of recombinant human CYP3A4 expressed in baculosomes coexpressing rabbit NADPH-P450 reudctase assessed as residual activity at 10 uM preincubated for 5 mins followed by substrate and NADP+ addition measured after 20 mins by fluorescence assay relative to control; assay type: ADME; settings: read-out: Activity; in short: as §2
[9] = Ratio of drug level in brain to plasma in Sprague-Dawley rat at 10 mg/kg, iv at 2 hrs post dose by LC-MS/MS analysis; assay type: ADME, organism-based; settings: brain and plasma, read-out: BPR
In short: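 After intravenous dosing at 10 mg/kg in male SD rats, brain and plasma were sampled at 2 h. Each was mixed with carbamazepine internal standard in acetonitrile and analysed by LC-MS/MS.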

[10] = Drug excretion in Sprague-Dawley rat at 10 mg/kg, po by LC-MS/MS analysis; assay type: ADME, organism-based; settings: in vivo, read-out: Drug excretion
[11] = target: Translocator protein (Rattus norvegicus, UniProt P16257); experiment: Displacement of [3H]PK11195 from TSPO in Sprague-Dawley rat cerebral cortex membranes after 60 mins by microbeta liquid scintillation counting method; set-up: species or system Membrane
[12] = Cmax in Sprague-Dawley rat at 10 mg/kg, po by LC-MS/MS analysis; assay type: ADME, organism-based; set-up: dose 10 mg/kg, route oral; settings: in vivo
In short: (§3)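 Male SD rats, 8 weeks old, acclimatised at least 1 week; compound dissolved at 10 mg/2 mL in N-methyl-2-pyrrolidone/Tween80/water (1:2:7) by 5 min sonication, given 10 mg/kg by oral gavage at 2 mL/kg (n = 5). Heart-puncture blood drawn at 30 min and 3 h, plasma spun and stored at -70 °C. Samples mixed with carbamazepine internal standard in acetonitrile and assayed by LC-MS/MS.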

[13] = Tmax in Sprague-Dawley rat at 10 mg/kg, po by LC-MS/MS analysis; assay type: ADME, organism-based; settings: in vivo; in short: as §3
[14] = target: Translocator protein (Mus musculus) (UniProt P50637); experiment: Inhibition of TSPO in mouse HT22 cells assessed as protection against amyloid beta (1 to 42)-induced mitochondrial membrane potential loss by measuring recovery of mitochondrial membrane potential at 5 uM preincubated for 10 mins followed by amyloid beta (1 to 42) addition measured every 1 hr for 3 hrs by JC1 staining based fluorescence assay relative to control; assay type: cell-based; set-up: scale not given: the % may be the effect or the level left; settings: HT-22
In short: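 HT22 cells at 30,000 per well were loaded with 7.5 µM JC-1 in phenol red-free Opti-MEM for 1 h 15 min at 37 °C, then washed. Cells were treated with compound (5 µM) and Aβ1-42 (5 µM); vehicle wells received DMSO. Green (485/535) and red (560/595) fluorescence were read hourly for 3 h. Recovery was normalised between Aβ-damaged (0%) and normal (100%) ratio.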

[15] = Oral bioavailability in Sprague-Dawley rat at 10 mg/kg by LC-MS/MS analysis; assay type: ADME, organism-based; settings: in vivo; in short: as §3
[16] = target: Translocator protein (Mus musculus) (UniProt P50637); experiment: Inhibition of TSPO in mouse HT22 cells assessed as inhibition of amyloid beta (1 to 42)-induced toxicity at 5 uM after 24 hrs by MTT assay relative to control; assay type: cell-based; settings: HT-22
In short: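 HT22 cells at 5000 per well were treated with compound (5 µM), with or without Aβ1-42 (5 µM), for 24 h at 37 °C. MTT was added for 2 h, then solubilising solution (10% Triton X-100 in isopropanol with 0.1 M HCl) for 2 h more. Absorbance read at 560 nm; % inhibition normalised to vehicle, and viability taken from compound-only wells.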

Chain of Translocator protein (Mus musculus) (P50637 whole entry, looked up): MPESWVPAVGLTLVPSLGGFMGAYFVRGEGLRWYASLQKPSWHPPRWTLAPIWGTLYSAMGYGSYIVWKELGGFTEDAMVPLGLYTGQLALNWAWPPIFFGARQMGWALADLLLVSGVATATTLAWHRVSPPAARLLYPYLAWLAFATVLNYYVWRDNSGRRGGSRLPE
Chain of Translocator protein (Rattus norvegicus, UniProt P16257) (P16257 whole entry, looked up): as the sequence (P50637 whole entry, looked up) above, with P2S, E3Q, V67I, D77E, A110V, L113M, V149M, P168T counted along it
Chain of CYP3A4 (P08684 whole entry): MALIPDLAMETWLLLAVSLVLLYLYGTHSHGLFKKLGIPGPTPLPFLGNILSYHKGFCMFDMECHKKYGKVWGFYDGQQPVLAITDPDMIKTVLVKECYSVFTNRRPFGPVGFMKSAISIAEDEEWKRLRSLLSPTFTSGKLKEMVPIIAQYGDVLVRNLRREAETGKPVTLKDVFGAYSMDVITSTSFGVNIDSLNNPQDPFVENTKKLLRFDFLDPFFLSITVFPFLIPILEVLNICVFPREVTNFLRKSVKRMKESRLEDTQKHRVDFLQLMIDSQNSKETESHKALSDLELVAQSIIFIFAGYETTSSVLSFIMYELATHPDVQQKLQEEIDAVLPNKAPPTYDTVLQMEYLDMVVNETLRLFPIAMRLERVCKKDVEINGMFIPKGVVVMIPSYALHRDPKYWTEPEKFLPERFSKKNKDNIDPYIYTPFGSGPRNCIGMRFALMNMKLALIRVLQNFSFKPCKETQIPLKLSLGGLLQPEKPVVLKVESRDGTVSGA
Chain of CYP2C9 (P11712 whole entry): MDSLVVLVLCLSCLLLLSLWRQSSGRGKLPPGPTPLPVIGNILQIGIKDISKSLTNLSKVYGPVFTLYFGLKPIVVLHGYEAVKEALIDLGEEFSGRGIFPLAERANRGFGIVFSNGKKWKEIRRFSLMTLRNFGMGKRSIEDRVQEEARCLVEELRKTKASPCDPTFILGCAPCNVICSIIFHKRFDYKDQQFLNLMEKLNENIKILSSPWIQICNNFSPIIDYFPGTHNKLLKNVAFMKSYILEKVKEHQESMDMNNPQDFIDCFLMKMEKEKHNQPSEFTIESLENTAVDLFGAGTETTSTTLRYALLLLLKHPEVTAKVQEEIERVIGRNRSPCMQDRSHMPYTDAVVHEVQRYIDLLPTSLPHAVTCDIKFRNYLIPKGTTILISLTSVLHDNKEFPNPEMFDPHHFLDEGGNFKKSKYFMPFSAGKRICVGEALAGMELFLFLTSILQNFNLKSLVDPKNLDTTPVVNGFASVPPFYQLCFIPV
Chain of Voltage-gated inwardly rectifying potassium channel KCNH2 (Q12809 whole entry): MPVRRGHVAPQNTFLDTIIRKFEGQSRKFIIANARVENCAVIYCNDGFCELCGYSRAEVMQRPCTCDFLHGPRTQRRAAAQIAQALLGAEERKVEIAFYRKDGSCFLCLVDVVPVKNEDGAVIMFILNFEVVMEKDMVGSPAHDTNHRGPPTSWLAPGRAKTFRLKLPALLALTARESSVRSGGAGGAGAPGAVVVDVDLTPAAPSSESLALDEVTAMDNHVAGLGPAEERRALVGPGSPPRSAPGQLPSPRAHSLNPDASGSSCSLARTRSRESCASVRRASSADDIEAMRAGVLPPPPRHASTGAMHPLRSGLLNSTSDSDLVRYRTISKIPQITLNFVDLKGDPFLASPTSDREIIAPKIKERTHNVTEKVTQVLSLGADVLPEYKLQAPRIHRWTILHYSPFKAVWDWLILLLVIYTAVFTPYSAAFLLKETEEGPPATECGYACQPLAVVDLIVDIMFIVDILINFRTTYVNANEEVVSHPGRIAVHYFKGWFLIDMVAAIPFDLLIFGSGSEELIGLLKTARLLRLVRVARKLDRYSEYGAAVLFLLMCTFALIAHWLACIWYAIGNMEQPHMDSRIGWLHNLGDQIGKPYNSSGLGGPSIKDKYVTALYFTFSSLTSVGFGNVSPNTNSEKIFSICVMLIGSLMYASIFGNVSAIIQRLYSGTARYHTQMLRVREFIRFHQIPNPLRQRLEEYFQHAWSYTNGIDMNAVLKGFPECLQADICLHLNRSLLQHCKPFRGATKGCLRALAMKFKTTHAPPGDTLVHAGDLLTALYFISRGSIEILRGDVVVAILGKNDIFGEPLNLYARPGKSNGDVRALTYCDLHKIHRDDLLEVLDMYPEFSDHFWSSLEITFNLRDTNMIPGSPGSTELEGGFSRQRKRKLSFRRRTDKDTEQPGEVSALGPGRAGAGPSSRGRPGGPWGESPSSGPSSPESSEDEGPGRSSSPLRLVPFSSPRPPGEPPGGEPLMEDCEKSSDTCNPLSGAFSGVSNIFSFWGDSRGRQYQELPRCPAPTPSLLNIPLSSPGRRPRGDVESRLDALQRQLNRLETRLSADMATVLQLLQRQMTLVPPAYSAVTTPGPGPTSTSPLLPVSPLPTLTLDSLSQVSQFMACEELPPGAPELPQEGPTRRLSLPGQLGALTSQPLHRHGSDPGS
Chain of Translocator protein (Homo sapiens, UniProt P30536) (P30536 whole entry): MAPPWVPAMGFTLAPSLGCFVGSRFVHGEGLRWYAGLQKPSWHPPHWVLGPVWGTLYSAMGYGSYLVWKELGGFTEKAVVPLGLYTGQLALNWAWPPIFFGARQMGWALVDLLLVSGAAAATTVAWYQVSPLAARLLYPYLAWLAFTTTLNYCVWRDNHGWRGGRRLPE

Cc1ccc(C(C)C)cc1NC(=O)Cn1c(Cc2c(Cl)cccc2Cl)nc2ccccc21 gave a Kd [1] of 108 nM, a Vd [2] of 6.21 L/kg and an IC50 [3] of over 100000 nM. The activity at 20 min, 10 µM [4] was 108%, the inhibition [5] was 85% and the AUC(0-inf) [6] was 1850 ng·h/mL. The activity at 20 min, 10 µM [7] was 54.7%, the activity at 20 min, 10 µM [8] was 224% and the Kp at 2 h [9] was 2.88. It also gave a dose excreted [10] of 0.01%, an IC50 [11] of 74.3 nM and a Ki [11] of 22.8 nM. The Cmax [12] was 70 ng/mL, the Tmax [13] was 33 min and the Activity [14] was 74%. It also gave a bioavailability [15] of 3.7% and an inhibition [16] of 30%.
